The source made the active and inactive calls. The calls are words filed in the database; no cut-off is given here.
Key:
[1] = Critical micellar concentration of the compound measured after 1 hr by pyrene fluorescence excitation spectral analysis
How it was run: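 Pyrene fluorescence method: pyrene at 0.6 μM final in water, iminosugar from 1180 to 4.3·10⁻³ μM, equilibrated 1 h at 37 °C. Emission was read at 375 nm. The I339/I335 excitation intensity ratio tracked the band shift, giving the CMC.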

[2] = molecular target: T1, Alpha-mannosidase (Canavalia ensiformis, UniProt C0HJB3); test: Inhibition of jack bean alpha-mannosidase using beta-D-glycopyranoside after 10 to 30 mins by spectrophotometry
T1 sequence (C0HJB3 whole entry): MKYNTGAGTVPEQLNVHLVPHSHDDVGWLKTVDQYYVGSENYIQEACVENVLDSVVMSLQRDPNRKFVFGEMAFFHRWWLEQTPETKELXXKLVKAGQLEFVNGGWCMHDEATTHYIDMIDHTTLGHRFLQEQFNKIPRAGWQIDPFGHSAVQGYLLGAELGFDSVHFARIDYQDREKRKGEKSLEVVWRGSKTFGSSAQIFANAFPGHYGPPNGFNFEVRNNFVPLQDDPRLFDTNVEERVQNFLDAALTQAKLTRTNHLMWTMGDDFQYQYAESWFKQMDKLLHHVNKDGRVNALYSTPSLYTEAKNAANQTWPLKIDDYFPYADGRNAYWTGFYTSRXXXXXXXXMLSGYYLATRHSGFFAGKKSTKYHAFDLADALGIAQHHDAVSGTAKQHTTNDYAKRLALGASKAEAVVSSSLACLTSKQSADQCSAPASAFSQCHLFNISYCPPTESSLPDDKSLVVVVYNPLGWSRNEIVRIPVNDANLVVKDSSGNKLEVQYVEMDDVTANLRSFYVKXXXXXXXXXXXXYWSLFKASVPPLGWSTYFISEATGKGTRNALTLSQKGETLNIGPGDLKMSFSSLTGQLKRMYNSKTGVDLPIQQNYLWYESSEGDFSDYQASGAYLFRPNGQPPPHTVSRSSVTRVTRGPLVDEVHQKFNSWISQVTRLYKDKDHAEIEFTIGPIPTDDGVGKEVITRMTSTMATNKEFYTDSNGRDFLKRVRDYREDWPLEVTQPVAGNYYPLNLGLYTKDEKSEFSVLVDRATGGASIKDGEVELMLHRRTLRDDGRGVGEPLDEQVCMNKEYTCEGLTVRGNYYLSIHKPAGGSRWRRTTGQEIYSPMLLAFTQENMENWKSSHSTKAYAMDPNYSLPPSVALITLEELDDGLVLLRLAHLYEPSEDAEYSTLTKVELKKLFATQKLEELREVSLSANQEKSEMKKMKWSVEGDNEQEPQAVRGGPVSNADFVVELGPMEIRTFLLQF
How it was run: (§1)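 Commercial glycosidases were assayed with o-nitrophenyl (E. coli β-galactosidase) or p-nitrophenyl glycoside substrate near KM. Buffer was phosphate, or phosphate-citrate for mannosidases and amyloglucosidase, at each enzyme's optimal pH. Enzyme was added last. Incubation ran 10-30 min at 37 °C (55 °C for amyloglucosidase), then was quenched with 1 M Na2CO3 and read at A405. Free compounds were tested up to 1 mM; 1:1 βCD complexes up to 2 mM.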

[3] = test system: Escherichia coli; test: Inhibition of Escherichia coli beta-galactosidase up to 1 mM using beta-D-glycopyranoside after 10 to 30 mins by spectrophotometry; how it was run: as §1
[4] = test system: Prunus dulcis; test: Inhibition of almond beta-glucosidase at 2 mM using beta-D-glycopyranoside after 10 to 30 mins in presence of beta-cyclodextrin by spectrophotometry; how it was run: as §1
[5] = test system: Saccharomyces cerevisiae; test: Inhibition of yeast alpha-glucosidase at 2 mM using beta-D-glycopyranoside after 10 to 30 mins in presence of beta-cyclodextrin by spectrophotometry; how it was run: as §1
[6] = test system: Saccharomyces cerevisiae; test: Inhibition of yeast isomaltase at 2 mM using beta-D-glycopyranoside after 10 to 30 mins in presence of beta-cyclodextrin by spectrophotometry; how it was run: as §1
[7] = test system: Helix pomatia; test: Inhibition of Helix pomatia beta-mannosidase at 2 mM using beta-D-glycopyranoside after 10 to 30 mins in presence of beta-cyclodextrin by spectrophotometry; how it was run: as §1
[8] = molecular target: Beta-glucosidase (Prunus dulcis); test: Inhibition of almond beta-glucosidase using beta-D-glycopyranoside after 10 to 30 mins by spectrophotometry
[9] = test system: Fibroblast; test: Cytotoxicity against human fibroblasts assessed as cell death at 3 to 100 uM after 24 hrs in presence of beta-cyclodextrin by lactate dehydrogenase assay; format: cell-based
How it was run: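 Normal human fibroblasts were plated at 15,000 cells per 35 mm dish and incubated overnight. Medium with or without compound was then applied for 24 h. Cytotoxicity was measured by lactate dehydrogenase release in the collected supernatant. Cells were mycoplasma-tested beforehand.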

SMILES	CMC [1]	Ki [2]	inhibition [3]	inhibition [4]	inhibition [5]	inhibition [6]	inhibition [7]	Ki [8]	Activity [9]
O=C(CCC(F)(F)C(F)(F)C(F)(F)C(F)(F)F)NCCCCNC(=S)N1[C@@H]2CO[C@H]1[C@H](O)[C@@H](O)[C@@H]2O	393 µM	> 100 µM	inactive	Active	inactive	inactive	inactive	> 100 µM	–
O=C(CCC(F)(F)C(F)(F)C(F)(F)C(F)(F)C(F)(F)C(F)(F)F)NCCCCNC(=S)N1[C@@H]2CO[C@H]1[C@H](O)[C@@H](O)[C@@H]2O	31.6 µM	> 100 µM	inactive	Active	inactive	inactive	inactive	> 100 µM	Non-Toxic
O=C(CCC(F)(F)C(F)(F)C(F)(F)C(F)(F)F)NCCCCCCCCCNC(=S)N1[C@@H]2CO[C@H]1[C@H](O)[C@@H](O)[C@@H]2O	37.5 µM	–	–	–	inactive	inactive	inactive	–	–
O=C(CCC(F)(F)C(F)(F)C(F)(F)C(F)(F)C(F)(F)C(F)(F)F)NCCCCCCCCCNC(=S)N1[C@@H]2CO[C@H]1[C@H](O)[C@@H](O)[C@@H]2O	15 µM	–	–	–	inactive	inactive	inactive	–	Non-Toxic

— ChEMBL document CHEMBL4007410, “Fluorinated Chaperone-β-Cyclodextrin Formulations for β-Glucocerebrosidase Activity Enhancement in Neuronopathic Gaucher Disease” (J Med Chem, 2017)
